Where a SMILES comes first, the peptide text is derived from it. [ ]: non-standard residue; d: D form. Hyp = O=C(O)[C@@H]1C[C@@H](O)CN1
Columns and labels:
[1] = Oral bioavailability in rat; format: ADME, organism-based; details: in vivo
[2] = target: T1, Solute carrier family 15 member 1 (Rattus norvegicus, UniProt P51574); test: Substrate activity at PEPT1 in Sprague-Dawley rat jejunum assessed as effective permeability at 5 mM measured after 15 to 120 mins by HPLC analysis; format: ADME, tissue-based; details: 5000 µM
T1 sequence (P51574 whole entry): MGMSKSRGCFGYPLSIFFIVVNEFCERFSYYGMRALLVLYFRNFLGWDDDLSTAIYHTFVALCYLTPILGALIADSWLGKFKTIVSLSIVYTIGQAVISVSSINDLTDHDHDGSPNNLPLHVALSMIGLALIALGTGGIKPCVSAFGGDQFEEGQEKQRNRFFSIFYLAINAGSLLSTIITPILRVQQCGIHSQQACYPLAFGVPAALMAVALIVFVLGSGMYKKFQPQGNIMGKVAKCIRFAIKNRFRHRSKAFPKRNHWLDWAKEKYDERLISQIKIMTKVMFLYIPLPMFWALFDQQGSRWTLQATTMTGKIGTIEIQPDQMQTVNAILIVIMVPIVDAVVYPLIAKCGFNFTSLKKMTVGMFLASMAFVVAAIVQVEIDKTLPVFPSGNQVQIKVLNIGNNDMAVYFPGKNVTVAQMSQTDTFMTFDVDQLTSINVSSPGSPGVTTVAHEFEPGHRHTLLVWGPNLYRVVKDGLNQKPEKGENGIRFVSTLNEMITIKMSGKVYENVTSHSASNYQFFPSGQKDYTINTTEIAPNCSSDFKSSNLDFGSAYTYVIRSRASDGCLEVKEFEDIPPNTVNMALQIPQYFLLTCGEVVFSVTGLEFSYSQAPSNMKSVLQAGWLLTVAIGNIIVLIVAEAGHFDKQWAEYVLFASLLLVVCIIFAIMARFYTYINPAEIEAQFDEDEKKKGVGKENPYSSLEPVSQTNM
Method in brief: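 In situ single-pass jejunal perfusion in fasted (12 h) male SD rats anaesthetised with urethane 1.5 g/kg i.p. About 10 cm of jejunum was perfused at 0.2 mL/min with pH 6.0 HEPES buffer containing 5 mM compound. Outflow was collected 15–120 min after steady state and assayed by HPLC. Peff was calculated from outlet/inlet concentration and volume ratios and segment radius and length.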

[3] = target: T1, Solute carrier family 15 member 1; test: Ratio of compound effect for substrate activity at PEPT1 in Sprague-Dawley rat jejunum assessed as effective permeability in absence of non-metabolized PEPT1 substrate Gly-Sar to compound effect for substrate activity at PEPT1 in Sprague-Dawley rat jejunum assessed as effective permeability in presence of non-metabolized PEPT1 substrate Gly-Sar; format: ADME
[4] = target: T2, Solute carrier family 15 member 1 (Homo sapiens, UniProt P46059); test: Substrate activity at PEPT1 in human Caco2 cells assessed as protein-mediated drug uptake at 0.5 mM measured after 10 mins in pH 6 HBSS buffer by UPLC-MS/MS analysis; format: ADME, cell-based; details: caco-2, pH 6, 10 min, 500 µM
T2 sequence (P46059 whole entry): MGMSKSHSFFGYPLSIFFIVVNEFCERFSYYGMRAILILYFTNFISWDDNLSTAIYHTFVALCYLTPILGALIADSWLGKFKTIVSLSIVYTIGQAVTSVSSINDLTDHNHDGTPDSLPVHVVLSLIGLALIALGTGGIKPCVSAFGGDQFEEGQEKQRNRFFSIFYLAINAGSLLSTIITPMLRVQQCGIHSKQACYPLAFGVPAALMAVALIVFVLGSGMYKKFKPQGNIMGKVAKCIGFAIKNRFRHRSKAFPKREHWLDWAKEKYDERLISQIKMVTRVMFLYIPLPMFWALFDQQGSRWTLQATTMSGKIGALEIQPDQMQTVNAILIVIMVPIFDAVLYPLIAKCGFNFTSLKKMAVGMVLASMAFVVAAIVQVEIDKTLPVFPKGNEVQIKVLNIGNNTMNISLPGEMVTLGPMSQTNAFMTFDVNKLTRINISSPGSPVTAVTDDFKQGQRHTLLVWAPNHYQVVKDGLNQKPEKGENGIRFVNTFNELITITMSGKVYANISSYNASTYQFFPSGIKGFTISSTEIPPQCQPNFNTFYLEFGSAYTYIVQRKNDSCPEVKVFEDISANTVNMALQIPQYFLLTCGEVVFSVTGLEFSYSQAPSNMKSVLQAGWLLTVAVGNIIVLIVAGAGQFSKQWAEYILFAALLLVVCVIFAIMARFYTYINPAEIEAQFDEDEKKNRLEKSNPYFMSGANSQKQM
Method in brief: (§1)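 Caco-2 cells incubated 10 min with 0.5 mM compound in HBSS at pH 6.0 or pH 7.4, washed three times in ice-cold PBS pH 7.4, homogenised. Protein by DC assay; drug by UPLC-MS/MS; n=3.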

[5] = target: T2, Solute carrier family 15 member 1; test: Substrate activity at PEPT1 in human Caco2 cells assessed as protein-mediated drug uptake at 0.5 mM measured after 10 mins in pH 7.4 HBSS buffer by UPLC-MS/MS analysis; format: ADME, cell-based; details: caco-2, pH 7.4, 10 min, 500 µM; method in brief: as §1
[6] = target: T2, Solute carrier family 15 member 1; test: Substrate activity at PEPT1 in human Caco2 cells assessed as inhibition of Gly-Sar uptake measured after 10 mins by UPLC-MS/MS analysis; format: cell-based
Method in brief: (§2)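 Caco-2 cells with 0.5 mM Gly-Sar probe substrate and competitor at 0.5–50 mM. IC50 by nonlinear fitting; n=3.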

[7] = target: T2, Solute carrier family 15 member 1; test: Substrate activity at PEPT1 in human Caco2 cells assessed as inhibition of Gly-Sar uptake by LC-MS/MS analysis; format: cell-based; method in brief: as §2

## O=C(O)[C@H](CO)NC(=O)[C@@H]1C[C@@H](O)CN1 (H-[Hyp]-Ser-OH)
[1]
  bioavailability: ≤ 100%
[2]
  Peff: Permeable
[3]
  Ratio: 7.3
[4]
  Drug uptake: Active
[5]
  Drug uptake: Not Active
[6]
  IC50: 1760 µM
[7]
  Ki: 2500 µM

From ChEMBL document CHEMBL4373712, “Bioactivatable Pseudotripeptidization of Cyclic Dipeptides To Increase the Affinity toward Oligopeptide Transporter 1 for Enhanced Oral Absorption: An Application to Cyclo(l-Hyp-l-Ser) (JBP485)” (J Med Chem, 2019)
